The full list was thinned out, with hits kept by preference.
Fh CTSL1 inh = Fasciola hepatica cathepsin L1 inhibitors, primary screen, counter-screen for PFM18AAP inhibitor project, biochemical, QFRET, fluorogenic peptide substrate | recombinant F. hepatica cathepsin L1, Z-Leu-Arg-MCA fluorescence | inhibition, % at 5.96 µM | 0.49% of 300,000 active | AID 1906, 2009;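 active = inhibition above the mean of all tested compounds plus 3 SD, set per screening campaign, cut at about 17% in these data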;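 note: 0% = plate median of test compound wells and 100% = 1 µM Z-Phe-Ala-diazomethylketone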
XBP1 UPR activ = activators of adaptive XBP1 UPR arm, primary screen, cell-based, CHO-XBP1 luciferase reporter, luminescence, uHTS; IRE1-XBP1 UPR activation; percent of tunicamycin response, DMSO as zero; activation, % at 20 µM; AID 463104, 2010; 0.33% of 330,000 active;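 active = versus positive control, 20 µM dose yields 30% or more activation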;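 note: 100% = tunicamycin at 10 µg/mL and 0% = DMSO only wells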
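Material: CHO-XBP1 cells stably carrying IRE1-XBP1-driven luciferase reporter | Medium: F12 with 10% serum | Compound dosing: 20 µM single concentration, DMSO 1% | Incubation: Overnight seeding at 37 °C, 6 h compound treatment at 37 °C | Detection: Steady-Glo luminescence read | Read-out basis: % activation of reporter signal versus tunicamycin and DMSO controls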
CHOP inh = inhibitors of CHOP promoter induction, primary screen, cell-based, unfolded protein response, luciferase reporter | CHO-K1 CHOP-promoter luciferase, tunicamycin-induced, 15-18 h | inhibition, % at 10 µM | 3.8% of 220,000 active | AID 2732, 2010;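 active = compounds that reduced the stress-induced luciferase reporter signal by more than about 70% of percent inhibition, limit read from the data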;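 note: 0% = tunicamycin plus vehicle and 100% = wells without tunicamycin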
CHOP UPR activ = activators of apoptotic CHOP UPR arm, primary screen, cell-based, CHO-CHOP luciferase reporter, luminescence, uHTS; AID 449763, 2010; UPR activation; percent of tunicamycin response over DMSO baseline; 0.34% of 330,000 active; activation, % at 10 µM;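 active = at 10 µM dose, activation of 40% or more, normalized to positive control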;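 note: 100% = tunicamycin at 10 µg/mL and 0% = DMSO alone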
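System: CHO-CHOP luciferase reporter cell line; amount: 500 cells/well; buffer or medium: F12 medium containing 10% fetal bovine serum; incubation: 6 h compound exposure at 37 °C after overnight seeding; measured by: luciferase luminescence after 10 min with Steady-Glo reagent; evaluation: % reporter activation, DMSO baseline versus tunicamycin full activation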
UCH37 inh = inhibitors of human UCH37 deubiquitinase, primary screen, biochemical, Ub-AMC cleavage, fluorescence; purified proteasome/UCH37; inhibition, % (test concentration not listed); 0.33% of 330,000 active;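 active = mean inhibition over replicate wells above about 20%, limit read from the data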;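 note: 0% = compound-free wells with enzyme and 100% = wells lacking proteasome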
Target sequence (Q9Y5K5 whole entry, looked up): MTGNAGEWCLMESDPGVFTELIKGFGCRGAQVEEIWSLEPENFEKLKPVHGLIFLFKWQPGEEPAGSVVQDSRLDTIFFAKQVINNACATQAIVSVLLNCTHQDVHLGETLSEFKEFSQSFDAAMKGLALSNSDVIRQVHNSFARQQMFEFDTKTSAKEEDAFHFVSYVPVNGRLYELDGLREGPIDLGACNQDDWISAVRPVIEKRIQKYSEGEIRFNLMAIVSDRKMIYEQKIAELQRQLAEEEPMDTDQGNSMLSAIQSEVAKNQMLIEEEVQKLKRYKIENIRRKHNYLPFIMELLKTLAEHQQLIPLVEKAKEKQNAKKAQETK
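System: Proteasome-associated human UCH37 deubiquitinase; Input: 0.15 nM proteasome in added enzyme buffer; Also added: Ub-AMC substrate from 1 µM stock; Incubation: 30 min compound-proteasome preincubation then 25 min substrate reaction, room temperature; Detection: fluorescence, ex 355 nm, em 460 nm; Read-out: % inhibition of Ub-AMC cleavage fluorescence; Benchmarks: no-proteasome and no-compound wells.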
Starred values were filed as active, the others as inactive; x = no result shown.

SMILES	Fh CTSL1 inh	XBP1 UPR activ	CHOP inh	CHOP UPR activ	UCH37 inh
Cn1cc(C=NNC(=O)COc2ccccc2[N+](=O)[O-])c2ccccc21	x	x	x	x	-1
Fc1cccc2sc(Nc3nc4c(F)cccc4s3)nc12	4	1	88*	5	x
COc1ccc(OC)c(C=NNC(=O)c2cc3c(OC)cccc3[nH]2)c1	x	x	x	x	-110
C/C(=N\NC(=O)CNC(=O)C(c1ccccc1)c1ccccc1)c1ccc(C(C)(C)C)cc1	-2	22	86*	1	x
Cc1ccc(NC(=O)c2cc(N3C(=O)C=CC3=O)ccc2Cl)cc1C	2	-3	104*	0	1
Cc1ccn2cc(CCNS(=O)(=O)c3ccc4ccccc4c3)nc2c1	30*	-2	x	0	-1
CC(=NNC(=O)Cn1cnc2ccccc21)c1cccs1	x	x	x	x	2
O=[N+]([O-])c1cc(C=Nn2cnnc2)ccc1N1CCCC1	x	x	x	x	21*
O=C(NN=Cc1ccccn1)c1ccc(NC(=O)c2ccc(F)cc2)cc1	x	x	x	x	2
CC(C)(C)OC(=O)NCCCCCNC(=O)c1nc[nH]c1C(=O)NCC(=O)OCc1ccccc1	x	-3	x	0	1
COc1ccc(C(C[N+](=O)[O-])c2c(-c3ccccc3)cc3ccccn23)cc1OC (stereo not drawn)	0	3	81*	9	-10
Cc1ccc2nc(-c3ccc(NC(=O)CN4C(=O)c5ccccc5C4=O)cc3)sc2c1	-1	10	26	3	-29
O=C(Oc1cccc2c(O)cccc12)c1ccccc1	-4	11	106*	6	2
O=C(Oc1ccccc1C(=O)Nc1ccccc1)c1ccc(Br)c([N+](=O)[O-])c1	6	2	84*	9	2
COc1cc(-c2nc3ccccn3c2N=Cc2cc(OC)c(O)cc2Cl)ccc1O	x	x	x	x	-10
S=c1[nH]nc(COc2ccccc2)n1N=Cc1ccccc1Br	x	x	x	x	0
COc1ccc2ccccc2c1/C=N/NC(=O)c1cccc(C)c1	18*	0	x	1	x
COc1ccc(CSc2nncn2N)cc1Br	19*	-2	0	-1	0
CCOC(=O)c1ccccc1NC(=O)COc1ccccc1	1	-1	84*	-1	3
COC(=O)N=C(Cc1ccc(OC)cc1)c1ccc(OC)cc1	x	x	x	x	5
N/C(=N\OC(=O)c1cc(-c2ccccc2)nc2ccccc12)c1ccccn1	-18	8	74*	2	5
CCCN(CC(=O)Nc1ccc(C)cc1Br)CC(=O)Nc1ccc(F)c(F)c1F	5	-2	72*	1	-2
O=C(NN=Cc1ccc2c(c1)OCO2)C(=O)Nc1cccc(Cl)c1	x	x	x	x	-9
NC(CCN1CCOCC1)=NO	x	x	x	x	2
COc1cc([C@@H]2C[C@H]3CN(c4ccccc4)C(=O)[C@]34CCCN24)cc(OC)c1OC	-3	-3	78*	1	5
SMILES	Fh CTSL1 inh	XBP1 UPR activ	CHOP inh	CHOP UPR activ	UCH37 inh
Cc1cccc(OCC(=O)NN=C2SCC(=O)N2Cc2ccco2)c1	x	x	x	x	0
CC(=NNc1nc(-c2ccccc2)c(CC(=O)O)s1)c1ccccc1	x	x	x	x	8
CC(=NNC(=S)NCc1ccccc1)c1cccs1	x	x	x	x	3
S=C(NCCC(c1ccccc1)c1ccccc1)Nc1cccc(Cl)c1	-2	-3	94*	0	-3
N#Cc1c(C(F)(F)F)cc(C2CC2)nc1N1CCCC1	-1	-2	83*	-2	2
CCNc1nc(N2CCOCC2)nc(N(c2ccccc2)c2ccccc2)n1	10	2	72*	0	4
NC(=NOCC(=O)Nc1ccccc1)c1nonc1N	x	x	x	x	1
CC(=O)Oc1ccc(C2OC(=O)c3ccccc3N2C(C)=O)cc1 (stereo not drawn)	-8	0	47	3	2
COC(=O)C1CCCN1S(=O)(=O)c1ccc([N+](=O)[O-])cc1 (stereo not drawn)	53*	-5	x	0	1
Cc1ccc(NC2=C(Cl)C(=O)OC2OC(=O)c2ccco2)cc1C (stereo not drawn)	54*	-3	-22	0	3
CCOc1ccc(CCNC(=O)CCS(=O)(=O)c2ccc(OC)cc2)cc1OCC	6	-2	30	0	30*
COCc1cc(C)n(CC(=O)NN=Cc2ccc(-c3ccc(Cl)c(C(=O)O)c3)o2)c(=O)c1C#N	x	x	x	x	-35
O=C(N/N=C/c1ccc(OC(=O)c2ccccc2)cc1)c1ccc(CN2CCOCC2)cc1	0	0	71*	0	x
O=[N+]([O-])c1cc(C(F)(F)F)ccc1NCCNC(=S)Nc1ccc(Cl)cc1	1	6	86*	2	4
CCOC(=O)C(=NNc1ccccc1[N+](=O)[O-])c1csc(Nc2ccccc2)n1	x	x	x	x	9
Cc1cc(Br)ccc1NC(=O)CN1C(=O)C2C3CC(c4ccccc4)C(C3)C2C1=O (stereo not drawn)	12	2	85*	2	4
CCOC(=O)c1c(NC(=O)c2ccno2)c2cc([N+](=O)[O-])ccc2n1C	2	-2	-10	0	4
CC(=NOC(=O)Nc1ccc(Cl)cc1)c1ncc(C(F)(F)F)cc1N1CCOCC1	x	x	x	x	-1
NC(=S)N/N=C\c1ccc(-c2cccc(Cl)c2Cl)o1	19*	10	36	2	x
O=C1C(Cl)=C(NCCN2CCCCC2)C(=O)c2ccccc21	54*	2	-43	23	41*
CC(C)NC(=S)NN=Cc1cc(Br)ccc1O	x	x	x	x	-21
O=C(NN=Cc1ccccc1O)C1CCCC1	x	x	x	x	-40
CCCCn1c(O)c(/C=C2\C=NN=C2c2ccccc2)sc1=S	1	8	61	5	5
Cc1ccc2nc(/C(C#N)=C\c3cc(O)ccc3[N+](=O)[O-])[nH]c2c1	0	-2	-16	3	3
Cc1ccc(C(=O)C=CNCc2ccccc2)cc1	x	x	x	x	9
Cc1ccc(-c2csc(NN=Cc3ccco3)n2)c(C)c1	x	x	x	x	3
O=C(NN=Cc1cccc2ccccc12)C(=O)N1CCCC1	x	x	x	x	5
CCCOP(=O)(OCCC)C(Nc1cccc(C(F)(F)F)c1)c1ccc(C)cc1 (stereo not drawn)	4	-2	90*	-1	6

Assay outcomes deposited in PubChem by several laboratories.
